The text below walks through data of ChEMBL document CHEMBL5236623, “Designing Selective Drug-like Molecular Glues for the Glucocorticoid Receptor/14-3-3 Protein-Protein Interaction” (J Med Chem, 2022).

Each structure is given as a SMILES string. Calls of active or inactive are those of the source. No cut-off for these calls is given here.

For data set [1], the species on record is Homo sapiens. Put plainly: Stabilization of fluorescently-labeled human GR_pT524 peptide/human 14-3-3 zeta expressed in Escherichia coli BL21 (DE3)STAR competent cells protein-protein interaction assessed as increase in FP signal of 14-3-3/phosphopeptide complex at […] incubated for 1 hr by Fluorescence polarization assay. Background: In fluorescence polarisation assays a small probe gives low polarisation when free and higher when bound to something large.

The species named for data set [2] is Homo sapiens. Put plainly: Stabilization of fluorescently-labeled human ER_pT594 peptide/human 14-3-3 zeta expressed in Escherichia coli BL21 (DE3)STAR competent cells protein-protein interaction assessed as increase in FP signal of 14-3-3/phosphopeptide complex at […] incubated for 1 hr by Fluorescence polarization assay.
Data set [3] is filed under the species Homo sapiens. Put plainly: Stabilization of human GR_pT524 peptide/6His-tagged human 14-3-3 zeta protein-protein interaction at 1 mM by surface plasmon resonance analysis. On the technique in general: SPR reads the build-up and loss of mass on a sensor chip optically.
The species named for data set [4] is Homo sapiens. Put plainly: Stabilization of fluorescently-labeled human GR_pT524 peptide/human 14-3-3 zeta expressed in Escherichia coli BL21 (DE3)STAR competent cells protein-protein interaction assessed as increase in FP signal of 14-3-3/phosphopeptide complex incubated for 1 hr by Fluorescence polarization assay. The method, boiled down: (§1)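 14-3-3ζ/phosphopeptide fluorescence polarization assay run as a concentration-response. EC1.2 is the compound concentration (μM) giving a 20% rise in FP signal of the 14-3-3/phosphopeptide complex, read from the curve. Triplicate, three independent experiments, errors as standard deviation.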

Data set [5] is filed under the species Homo sapiens. As to the kind of experiment: Stabilization of fluorescently-labeled human GR_pT524 peptide/human 14-3-3 zeta expressed in Escherichia coli BL21 (DE3)STAR competent cells protein-protein interaction assessed as fold increase in FP signal of 14-3-3/phosphopeptide complex at […] incubated for 1 hr by Fluorescence polarization assay relative to DMSO.

The species entered for data set [6] is Homo sapiens. As to the kind of experiment: Stabilization of fluorescently-labeled human ER_pT594 peptide/human 14-3-3 zeta expressed in Escherichia coli BL21 (DE3)STAR competent cells protein-protein interaction assessed as increase in FP signal of 14-3-3/phosphopeptide complex incubated for 1 hr by Fluorescence polarization assay. The method, boiled down: as §1

For data set [7], the species on record is Homo sapiens. As to the kind of experiment: Stabilization of fluorescently-labeled human ER_pT594 peptide/human 14-3-3 zeta expressed in Escherichia coli BL21 (DE3)STAR competent cells protein-protein interaction assessed as fold increase in FP signal of 14-3-3/phosphopeptide complex at […] incubated for 1 hr by Fluorescence polarization assay relative to DMSO.

A short description of data set [8]: Apparent permeability across apical to basolateral side in human Caco-2 cells at 10 uM incubated for 2 hrs. Format: ADME, cell-based. The conditions noted are these: caco-2, 2 h.
The species named for data set [9] is Homo sapiens. As to the kind of experiment: Selectivity index, ratio of EC20 for stabilization of fluorescently-labeled human GR_pT524 peptide/human 14-3-3 zeta expressed in Escherichia coli BL21 (DE3)STAR competent cells protein-protein interaction to EC20 for stabilization of fluorescently-labeled human ER_pT594 peptide/human 14-3-3 zeta expressed in Escherichia coli BL21 (DE3)STAR competent cells protein-protein interaction.

In data set [10] the target is T1, Glucocorticoid receptor (Homo sapiens) (UniProt P04150).
T1 sequence (whole entry): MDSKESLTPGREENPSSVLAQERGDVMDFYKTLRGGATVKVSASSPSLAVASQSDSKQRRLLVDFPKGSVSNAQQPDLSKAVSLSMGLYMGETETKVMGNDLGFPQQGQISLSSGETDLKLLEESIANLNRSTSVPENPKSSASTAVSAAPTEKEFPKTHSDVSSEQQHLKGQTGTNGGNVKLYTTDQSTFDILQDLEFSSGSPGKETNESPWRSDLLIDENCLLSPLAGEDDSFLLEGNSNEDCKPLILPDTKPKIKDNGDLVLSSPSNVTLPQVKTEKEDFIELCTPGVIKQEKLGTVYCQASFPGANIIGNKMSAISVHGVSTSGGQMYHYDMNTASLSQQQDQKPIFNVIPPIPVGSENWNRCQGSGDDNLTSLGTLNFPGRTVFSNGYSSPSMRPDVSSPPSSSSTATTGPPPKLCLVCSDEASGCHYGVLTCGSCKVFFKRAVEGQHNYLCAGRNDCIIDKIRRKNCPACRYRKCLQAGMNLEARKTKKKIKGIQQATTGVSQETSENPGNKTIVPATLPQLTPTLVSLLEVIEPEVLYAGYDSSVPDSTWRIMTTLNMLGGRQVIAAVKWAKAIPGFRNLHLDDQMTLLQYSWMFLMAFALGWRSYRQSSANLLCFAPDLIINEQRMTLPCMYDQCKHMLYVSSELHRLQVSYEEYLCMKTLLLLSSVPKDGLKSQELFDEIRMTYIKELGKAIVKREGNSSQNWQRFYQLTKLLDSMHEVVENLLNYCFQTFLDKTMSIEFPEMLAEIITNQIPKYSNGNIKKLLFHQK
As to the kind of experiment: Displacement of [3H]dexamethasone from human glucocorticoid receptor by scintillation based radioligand binding assay. (Displacement assays read how much labelled ligand stays bound in the presence of the test substance.)

With `O=C(C1=C(O)C(=O)N(c2ccc(O)c(C(=O)O)c2)C1c1ccccc1)c1ccccc1` (stereo not drawn), the outcome in the data set filed under Homo sapiens [1] and in the data set listed under Homo sapiens [2] was inactive.

Turning to `Nc1ccc(C2C(C(=O)c3ccccc3)=C(O)C(=O)N2c2ccc(O)c(C(=O)O)c2)cc1` (stereo not drawn), the result in the data set listed under Homo sapiens [1] and in the data set listed under Homo sapiens [2] was inactive.

On to `C=CC(C)(C)OC[C@H]1O[C@H](O[C@@H]2C3=C([C@H](C)COC(C)=O)C[C@H](O)[C@]3(C)/C=C3/[C@@H](COC)CC[C@H]3[C@@H](C)[C@H]2O)[C@H](O)[C@@H](O)[C@@H]1O`, for which the result in the data set filed under Homo sapiens [3] and in the data set listed under Homo sapiens [4] was inactive.

By EC20 is commonly meant the concentration at which the effect reaches the 20% level. Take `O=C(O)c1cc(N2C(=O)C(O)=C(c3ccccc3)C2c2ccc([N+](=O)[O-])cc2)ccc1O` (single isomer, unassigned; (-)): the fold change (FC) in the data set listed under Homo sapiens [5] turned out to be 1.5. Besides, the concentration for an effect of 20% (EC20) in the data set filed under Homo sapiens [4] was found to be 40 µM. Also, the result in the data set filed under Homo sapiens [2] was inactive.

Turning to `O=C(C1=C(O)C(=O)N(c2ccc(O)c(C(=O)O)c2)C1c1ccc2c(c1)COC2=O)c1ccccc1` (stereo not drawn), the EC20 in the data set listed under Homo sapiens [6] was 63 µM; in the data set listed under Homo sapiens [4], 150 µM. Moreover, the results for the fold change (FC) in the data set filed under Homo sapiens [7] and in the data set filed under Homo sapiens [5] were 1.6 and 1.2, respectively.

With `O=C(C1=C(O)C(=O)N(c2ccc(O)c(C(=O)O)c2)[C@H]1c1ccc([N+](=O)[O-])cc1)c1ccc(Cl)cc1`, the EC20 in the data set filed under Homo sapiens [4] turned out to be 126 µM. Also, the result in the data set filed under Homo sapiens [2] was inactive.

Consider `O=C(O)c1cc(N2C(=O)C(O)=C(c3ccccc3)C2c2ccc([N+](=O)[O-])cc2)ccc1O` (single isomer, unassigned; (+)), for which the outcome in the data set filed under Homo sapiens [2] was inactive.

On to `O=C(C1=C(O)C(=O)N(c2ccc(O)c(C(=O)O)c2)[C@@H]1c1ccc([N+](=O)[O-])cc1)c1ccccc1`, for which the EC20 in the data set filed under Homo sapiens [6] turned out to be 15 µM; in the data set filed under Homo sapiens [4], 32 µM. For the same compound, the fold change (FC) in the data set listed under Homo sapiens [7] came out at 2.3; in the data set listed under Homo sapiens [5], 1.6.

For the compound `O=C(C1=C(O)C(=O)N(c2ccc(O)c(C(=O)O)c2)[C@@H]1c1ccc([N+](=O)[O-])cc1)c1ccc(Cl)cc1`, the EC20 in the data set listed under Homo sapiens [4] came out at 30 µM.

As to `O=C(C1=C(O)C(=O)N(c2ccc(O)cc2)C1c1ccc([N+](=O)[O-])cc1)c1ccccc1` (stereo not drawn), the EC20 in the data set listed under Homo sapiens [6] was found to be 87 µM. Moreover, the fold change (FC) in the data set listed under Homo sapiens [7] was 1.6. Moreover, the outcome in the data set listed under Homo sapiens [1] was inactive. For the same compound, the Papp in data set [8] is 0.13 10^-6 cm/s.

On to `O=C(C1=C(O)C(=O)N(c2ccccc2O)C1c1ccc([N+](=O)[O-])cc1)c1ccccc1` (stereo not drawn), for which the EC20 in the data set filed under Homo sapiens [6] was found to be 75 µM. Also, in the data set filed under Homo sapiens [7], the fold change (FC) stood at 1.4. Also, in the data set listed under Homo sapiens [1], the result was inactive. In addition, in data set [8], the Papp is 0.25 10^-6 cm/s.

As to `O=C(O)c1cc(N2C(=O)C(O)=C(c3ccccc3)C2c2ccc([N+](=O)[O-])cc2)ccc1O` (racemic), in the data set filed under Homo sapiens [5], the fold change (FC) amounted to 1.4. In addition, the EC20 in the data set listed under Homo sapiens [4] was found to be 45 µM. In addition, the result in the data set filed under Homo sapiens [2] was inactive.

Turning to `O=C(C1=C(O)C(=O)N(c2ccc(O)c(C(=O)O)c2)C1c1ccc([N+](=O)[O-])cc1)c1ccccc1` (stereo not drawn), in the data set filed under Homo sapiens [9], the Ratio is 2. Besides, the EC20 came out at 28 µM in the data set listed under Homo sapiens [6] and 63 µM in the data set listed under Homo sapiens [4]. The fold change (FC) stood at 1.9 in the data set listed under Homo sapiens [7] and 1.4 in the data set filed under Homo sapiens [5]. In addition, in [8], the Papp is reported as 0.047 10^-6 cm/s.

As for `O=C(C1=C(O)C(=O)N(c2ccc(O)c(C(=O)O)c2)C1c1ccc([N+](=O)[O-])cc1)c1ccc(Cl)cc1` (racemic), the EC20 in the data set listed under Homo sapiens [4] stood at 42 µM. Further, in [10], the result was inactive.

As for `O=C(C1=C(O)C(=O)N(c2ccc(O)c(C(=O)O)c2)C1c1ccc([N+](=O)[O-])cc1)c1cccc(OC(F)F)c1` (stereo not drawn), the outcome in the data set filed under Homo sapiens [1] and in the data set listed under Homo sapiens [2] was inactive.

Take `O=C(O)c1cc(N2C(=O)C(O)=C(Cc3ccccc3)C2c2ccc([N+](=O)[O-])cc2)ccc1O` (stereo not drawn): the EC20 was found to be 175 µM in the data set listed under Homo sapiens [6] and 82 µM in the data set filed under Homo sapiens [4]. For the same compound, the fold change (FC) in the data set listed under Homo sapiens [7] stood at 1.2; in the data set listed under Homo sapiens [5], 1.3.

For the compound `O=C(O)c1cc(N2C(=O)C(O)=C(C(=O)c3ccccc3Cl)C2c2ccc([N+](=O)[O-])cc2)ccc1O` (stereo not drawn), the EC20 in the data set listed under Homo sapiens [6] was 73 µM; in the data set filed under Homo sapiens [4], 96 µM. Further, the results for the fold change (FC) in the data set filed under Homo sapiens [7] and in the data set filed under Homo sapiens [5] were 1.4 and 1.2, respectively.

For `O=C(C1=C(O)C(=O)N(c2ccc(O)c(C(=O)O)c2)[C@H]1c1ccc([N+](=O)[O-])cc1)c1ccccc1`, the fold change (FC) in the data set listed under Homo sapiens [5] was found to be 1.2. Moreover, the EC20 in the data set listed under Homo sapiens [4] stood at 162 µM. Also, the outcome in the data set listed under Homo sapiens [2] was inactive.
